We go through 39 compounds from ChEMBL document CHEMBL1144663, “1-Aryl-tetrahydroisoquinoline analogs as active anti-HIV agents in vitro” (Bioorg Med Chem Lett, 2008).

Values after ≈ are worked out from the molar mass of the structure shown.

Data set [1] relates to Human immunodeficiency virus 1. Put plainly: Antiviral activity against HIV1 3B in C8166 cells by syncytium reduction assay. The format is functional, organism-based. The conditions noted are these: Human immunodeficiency virus 1, 3B. In a few lines: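 C8166 cells (4 × 10⁵/mL) exposed to serial compound concentrations and infected with HIV-1 IIIB at MOI 0.06; zidovudine positive control. After 3 days of culture, syncytia counted per well by inverted microscopy; percent inhibition versus infected untreated control; EC50 is concentration protecting cells from viral cytopathogenicity by 50%.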

The nature of data set [2]: Cytotoxicity against human C8166 cells after 72 hrs by MTT method. It is filed as cell-based. In a few lines: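 Supernatant discarded, MTT (5 mg/mL in PBS) added for 4 h, formazan dissolved in 50% DMF–20% SDS, absorbance 595/630 nm. CC50 (50% reduction of viable cells) taken from dose–response curve.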
(In general: Formazan colour is commonly taken as a measure of viable cells.)

The nature of data set [3]: Selectivity index, ratio of CC50 for C8166 cells to EC50 for HIV1 3B. It is filed as functional. The method, boiled down:
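Ratio of CC50 (MTT, uninfected C8166, 72 h) to EC50 (syncytium reduction, HIV-1 IIIB-infected C8166, MOI 0.06, 3 days), both determined in this work.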

Data set [4] addresses Human immunodeficiency virus type 1 reverse transcriptase (Human immunodeficiency virus 1) (UniProt Q72547). Description: Inhibition of HIV1 recombinant reverse transcriptase at 210 ug/ml.
Data set [5] shares this target. Put plainly: Inhibition of HIV1 recombinant reverse transcriptase at 200 ug/ml.
Data set [6] relates to Human immunodeficiency virus. Description: Inhibition of HIV replication in H9 cells. The format is functional, organism-based. The conditions noted are these: Human immunodeficiency virus 1, H9.

By EC50 is commonly meant the midpoint of the concentration-response curve. One may read the CC50 as the concentration that lowers cell viability or growth by half. Broadly, the Inhibition is the share of the control response that was lost under treatment.

On to `Cc1ccccc1C1NCCc2cc(O)c(O)cc21` (centres undefined), for which, in data set [1], the response was half-maximal at 61.9 µM (EC50). The compound also returned a CC50 at 72 h in data set [2] of more than 784 µM. In addition, the “Ratio CC50/EC50” value in data set [3] is more than 13.
In the same order, the values of `COc1cc2c(cc1OC)C(c1ccccc1OC)NCC2` (centres undefined) are 45.9 µM, 555 µM and 12.
The matching figures for `COc1cc2c(cc1OC)C(c1ccc(Br)cc1)NCC2` (centres undefined): 16.9 µM, 37.9 µM and 2.2.
Compound `Oc1cc2c(cc1O)C(c1cccc(Br)c1)NCC2` (centres undefined) showed an EC50 in data set [1] of 53.5 µM. In data set [2], this compound displayed a CC50 at 72 h of more than 625 µM. Moreover, in data set [3], the “Ratio CC50/EC50” value was more than 12.
In the same order, the values of `Oc1cc2c(cc1O)C(c1ccc(Br)cc1)NCC2` (centres undefined) are 36.2 µM, more than 625 µM and more than 18.
In turn, `COc1cc2c(cc1OC)C(c1ccc(C(F)(F)F)cc1)NCC2` (centres undefined) showed an EC50 in data set [1] of 27.8 µM. This compound also showed a CC50 at 72 h in data set [2] of 30.9 µM. The “Ratio CC50/EC50” value in data set [3] was less than 1.
In the same order, the values of `Oc1cc2c(cc1O)C(c1ccc(C(F)(F)F)cc1)NCC2` (centres undefined) are 27.6 µM, 42.3 µM and 1.5.
In the same order, the values of `COc1cc2c(cc1OC)C(c1ccccn1)NCC2` (centres undefined) are 171 µM, 444 µM and 2.8.
For the compound `CC1NCCc2ccc(O)c(O)c21` (centres undefined), the Inhibition in data set [4] was determined as 48%.
Turning to `COc1cc2c(cc1OC)C(c1ccc(C)cc1)NCC2` (centres undefined), the EC50 in data set [1] is 67.3 µM. The compound further returned a CC50 at 72 h in data set [2] of 281 µM. For the same compound, the “Ratio CC50/EC50” value in data set [3] is recorded as 4.2.
In the same order, the values of `COc1cc2c(cc1OC)C(c1ccccc1Br)NCC2` (centres undefined) are 31.3 µM, 89 µM and 2.8.
In the same order, the values of `Oc1cc2c(cc1O)C(c1cccc3ccccc13)NCC2` (centres undefined) are 33.2 µM, 47.4 µM and 1.9.
In the same order, the values of `COc1ccccc1C1NCCc2cc(O)c(O)cc21` (centres undefined) are 42.2 µM, more than 738 µM and more than 18.
In turn, `COc1cc2c(cc1OC)C(c1cccc3ccccc13)NCC2` (centres undefined) registered an EC50 in data set [1] of 22.6 µM. This compound also yielded a CC50 at 72 h in data set [2] of 64.8 µM. In addition, in data set [3], the “Ratio CC50/EC50” value is given as 2.9.
`Oc1cc2c(cc1O)C(c1ccc3ccccc3c1)NCC2` (centres undefined) registered an EC50 in data set [1] of 5.3 µM. Also, the CC50 at 72 h in data set [2] is more than 687 µM. In data set [3], the “Ratio CC50/EC50” value is more than 130. Moreover, the Inhibition in data set [5] stood at 30%.
In data set [1], `Oc1cc2c(cc1O)C(c1ccccc1)NCC2` (centres undefined) came in with an EC50 of 67.3 µM. Also, the CC50 at 72 h in data set [2] is more than 830 µM. The “Ratio CC50/EC50” value in data set [3] is on record as more than 12.
`Cc1cn([C@H]2C[C@H](N=[N+]=[N-])[C@@H](CO)O2)c(=O)[nH]c1=O` [ZIDOVUDINE] came in with an EC50 in data set [1] of 0.011 µM. In addition, the CC50 at 72 h in data set [2] is more than 749 µM. For the same compound, the “Ratio CC50/EC50” value in data set [3] is on record as more than 68091.
In the same order, the values of `N#Cc1ccc(C2NCCc3cc(O)c(O)cc32)cc1` (centres undefined) are 53.7 µM, more than 752 µM and more than 14.
In turn, `COc1cc2c(cc1O)[C@@H](Cc1ccc(O)cc1)NCC2` registered an EC50 in data set [6] of 0.8 µg/mL (≈ 2.8 µM).
Consider `COc1cc2c(cc1OC)C(c1ccccc1C)NCC2` (centres undefined), for which, in data set [1], the midpoint of the response, the EC50, lay at 42.5 µM. Besides, it took 197 µM to reach half-maximal cytotoxicity in data set [2] (CC50 at 72 h). The “Ratio CC50/EC50” value in data set [3] is 4.6.
`Oc1cc2c(cc1O)C(c1ccccc1F)NCC2` (centres undefined) registered an EC50 in data set [1] of 58.4 µM. Besides, the half-maximal cytotoxic concentration (CC50) at 72 h in data set [2] was more than 772 µM. Also, the “Ratio CC50/EC50” value in data set [3] is more than 13.
The matching figures for `COc1cc2c(cc1OC)C(c1ccccc1)NCC2` (centres undefined): 120 µM, 294 µM and 2.4.
The matching figures for `Oc1cc2c(cc1O)C(c1ccccc1Br)NCC2` (centres undefined): 23.7 µM, more than 625 µM and more than 26.
The matching figures for `Oc1cc2c(cc1O)C(c1ccco1)NCC2` (centres undefined): 61.7 µM, more than 866 µM and more than 14.
In data set [1], `Cc1ccc(C2NCCc3cc(O)c(O)cc32)cc1` (centres undefined) showed a concentration for a half-maximal effect (EC50) of 8.2 µM. In addition, the CC50 at 72 h in data set [2] was more than 784 µM. Besides, the “Ratio CC50/EC50” value in data set [3] was more than 95. Moreover, the Inhibition in data set [5] is 28%.
Consider `COc1cc2c(cc1OC)C(c1ccc3ccccc3c1)NCC2` (centres undefined), for which a half-maximal response in data set [1] (EC50) required 6.9 µM. The same compound showed a CC50 at 72 h in data set [2] of 54.6 µM. Also, the “Ratio CC50/EC50” value in data set [3] was determined as 7.9.
The matching figures for `COc1ccc(C2NCCc3cc(O)c(O)cc32)cc1` (centres undefined): 34.1 µM, more than 738 µM and more than 22.
Turning to `Oc1cc2c(cc1O)C(c1ccccn1)NCC2` (centres undefined), the EC50 in data set [1] was determined as 48.4 µM. The compound further registered a CC50 at 72 h in data set [2] of more than 826 µM. For the same compound, the “Ratio CC50/EC50” value in data set [3] is more than 11.
In the same order, the values of `COc1ccc(C2NCCc3cc(O)c(O)cc32)c(OC)c1` (centres undefined) are 46.5 µM, more than 664 µM and more than 14.
The matching figures for `COc1cc2c(cc1OC)C(c1ccccc1F)NCC2` (centres undefined): 69 µM, 175 µM and 2.8.
`Oc1cc2c(cc1O)C(c1cccc(Cl)c1)NCC2` (centres undefined) registered an EC50 in data set [1] of 4.6 µM. In data set [2], the CC50 at 72 h was more than 727 µM. Besides, the “Ratio CC50/EC50” value in data set [3] is listed as more than 159. Moreover, in data set [5], the Inhibition turned out to be 20%.
`COc1cc2c(cc1OC)C(c1cccc(Cl)c1)NCC2` (centres undefined): a half-maximal response in data set [1] (EC50) required 31.8 µM. In data set [2], this compound returned a CC50 at 72 h of 184 µM. Also, the “Ratio CC50/EC50” value in data set [3] was found to be 5.9.
The matching figures for `COc1cc2c(cc1OC)C(c1cccc(Br)c1)NCC2` (centres undefined): 43.5 µM, 107 µM and 2.4.
In turn, `CC1NCCc2cc(O)c(O)cc21` (centres undefined) showed an EC50 in data set [6] of 0.117 µg/mL (≈ 0.653 µM).
The compound `Oc1cc2c(cc1O)C(c1ccccc1Cl)NCC2` (centres undefined) gave an EC50 in data set [1] of 51.8 µM. Moreover, in data set [2], the CC50 at 72 h was more than 727 µM. Besides, the “Ratio CC50/EC50” value in data set [3] is more than 14.
In data set [1], `COc1cc2c(cc1OC)C(c1ccccc1Cl)NCC2` (centres undefined) had a 50% effective concentration (EC50) of 58.4 µM. Also, the midpoint of cytotoxicity in data set [2], the CC50 at 72 h, lay at 249 µM. The “Ratio CC50/EC50” value in data set [3] turned out to be 4.3.
The matching figures for `COc1ccc(C2NCCc3cc(OC)c(OC)cc32)c(OC)c1` (centres undefined): 43.8 µM, 227 µM and 5.2.
`COc1ccc(C2NCCc3cc(OC)c(OC)cc32)cc1` (centres undefined): the concentration giving a half-maximal response (EC50) in data set [1] was 127 µM. In data set [2], this compound displayed a CC50 at 72 h of 312 µM. In data set [3], the “Ratio CC50/EC50” value is on record as 2.5.
In the same order, the values of `COc1cc2c(cc1OC)C(c1ccco1)NCC2` (centres undefined) are 152 µM, 572 µM and 3.8.
